The text below walks through data of ChEMBL document CHEMBL1165978, “Synthesis and evaluation of in vitro anticancer activity of some novel isopentenyladenosine derivatives” (Bioorg Med Chem, 2010).

In experiment [1] the test system is T-24. The experiment can be described thus: Cytotoxicity against human T24 cells assessed as inhibition of cell colony formation at 10 uM after 24 hrs by crystal violet staining. Format: functional, cell-based.
Experiment [2] deals with T-24. The experiment can be described thus: Cytotoxicity against human T24 cells assessed as mild inhibition of cell colony formation at 10 uM after 24 hrs by crystal violet staining. Type of experiment: functional, cell-based.
For experiment [3], the system named is T-24. The experiment can be described thus: Antimetastatic activity in human T24 cells assessed as inhibition of EGF-stimulated cellular migration at 10 uM after 16 hrs by microscopic analysis. Format: functional, cell-based. The method in brief:
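Confluent T24 monolayers in 24-well plates were scratch-wounded, then given EGF (100 ng/mL) plus compound for 16 h, with DMSO (0.01% final) as control. Cells moving into the wound were photographed by microscope. Four fields per sample were counted and expressed as migration relative to control. Data are from at least 3 experiments in triplicate, mean ± SD, Student's t test.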

Experiment [4] has as its system T-24. As to the kind of experiment: Antiproliferative activity against proliferating human T24 cells assessed as mild decrease in viable cell count at 10 uM after 72 hrs by trypan blue exclusion assay. Type of experiment: functional, cell-based. The procedure, abridged:
(§1)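 T24 cells were seeded at 2000/cm² in growth medium and allowed to attach for 16 h. They were then switched to complete medium (D-MEM, 10% FBS, 1 mM L-glutamine, penicillin/streptomycin) or to starvation medium (D-MEM, 0.1% FBS, 48 h, to induce quiescence). After 48 h, compound was added for 72 h, with 0.01% DMSO as control. Cells were trypsinized, stained with trypan blue and counted in a Burker chamber. Data are mean ± SD of at least 3 experiments in triplicate.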

In experiment [5] the test system is T-24. The experiment can be described thus: Antiproliferative activity against quiescent human T24 cells at 10 uM after 72 hrs by MTT assay. Format: functional, cell-based. The method in brief: (§2)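 T24 cells were seeded at 2000/cm², and 16 h later were exposed to starvation medium (D-MEM, 0.1% FBS) or fresh complete medium (10% FBS) and treated with compound, with 0.01% DMSO as control. For the final 1 h the medium held MTT at 0.5 mg/mL. Formazan was then dissolved in DMSO for read-out. Data are mean ± SD of at least 3 experiments in triplicate, Student's t test.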
(In general: Tetrazolium dyes change colour on reduction, which living cells bring about.)

The subject of experiment [6] is T-24. As to the kind of experiment: Antiproliferative activity against quiescent human T24 cells assessed as decrease in viable cell count at 10 uM after 72 hrs by trypan blue exclusion assay. Type of experiment: functional, cell-based. The procedure, abridged:
as §1

Experiment [7] relates to T-24. As to the kind of experiment: Antiproliferative activity against proliferating human T24 cells at 10 uM after 72 hrs by MTT assay. Format: functional, cell-based. The procedure, abridged: as §2
The subject of experiment [8] is T-24. The experiment can be described thus: Antiproliferative activity against proliferating human T24 cells at 10 uM after 72 hrs by MTT assay in presence of 10% fetal bovine serum.

Calls of active or inactive are those of the source. No cut-off for these calls is given here.

For the compound `CC(C)=CCNc1ncnc2c1ncn2[C@@H]1O[C@H](CO)[C@@H](O)[C@H]1O` (stereo in doubt; 1a), the inhibition result in the experiment on T-24 [1] was “inactive”.
With `CC(C)=CCNc1nc(N)nc2c1ncn2[C@@H]1O[C@H](CO)[C@@H](O)[C@H]1O`, the inhibition entry with T-24 [2], in the experiment on T-24 [4] and with T-24 [6] was “Active” throughout. The inhibition result in the experiment on T-24 [3] was “inactive”. Moreover, in the experiment on T-24 [5], the outcome was Active.
In the case of `CC(C)=CCNc1ncnc2c1ncn2[C@@H]1O[C@H](CO)[C@@H](O)[C@@H]1O`, the result in the experiment on T-24 [5] and in the experiment with T-24 [7] was inactive. Moreover, in the experiment with T-24 [1], the inhibition result was “inactive”.
For the compound `CC(C)=CCNc1ncnc2c1ncn2[C@@H]1O[C@H](CO)[C@@H](O)[C@H]1O` (stereo in doubt), the inhibition result with T-24 [3] was “inactive”. The result with T-24 [5] was Active. Besides, the inhibition result with T-24 [1] is “Active”.
Take `CC(C)=CC[n+]1cnc2c(ncn2[C@@H]2O[C@H](CO)C[C@H]2O)c1N`: in the experiment on T-24 [3], the inhibition result is “inactive”. Also, the outcome in the experiment with T-24 [8] was inactive. In addition, the inhibition entry in the experiment with T-24 [6] was “Active”.
